Source: PubChem BioAssay (Johns Hopkins Ion Channel Center)
KCNK9 block: inhibitors of human KCNK9 two-pore domain potassium channel | actives 1.2% (n = 310,000) | B-score at 10 µM | HEK293 KCNK9, FluxOR thallium flux fluorescence; hits give low values;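 active = ratio B-score over 3 SD below the library mean, with starting fluorescence within 5 SD of its mean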;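 note: negative B-score means less thallium flux so channel inhibition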
hERG protect: compounds protecting human hERG from proarrhythmic drug block. CHO-hERG, FluxOR thallium flux, dofetilide IC70 present. actives 0.51% (n = 310,000). Q12809. activation (rescue from dofetilide block), less the hit threshold, % at 10 µM;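 active = activation above the mean of controls blocked by dofetilide plus 5 SD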;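 note: thallium influx through hERG after potassium depolarization seen as dye fluorescence rise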
KCNQ1 block: inhibitors of human KCNQ1 potassium channel; P51787; CHO-K1 KCNQ1, FluxOR thallium flux fluorescence; hits give high values; B-score at 10 µM; actives 1.3% (n = 310,000); AID 2642;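 active = compounds whose thallium flux B-score, printed positive for inhibition, exceeds three library SD while starting fluorescence stays within three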;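 note: channel opened by potassium depolarization with thallium stimulus after 20 min compound exposure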
Target sequence (P51787 whole entry, looked up): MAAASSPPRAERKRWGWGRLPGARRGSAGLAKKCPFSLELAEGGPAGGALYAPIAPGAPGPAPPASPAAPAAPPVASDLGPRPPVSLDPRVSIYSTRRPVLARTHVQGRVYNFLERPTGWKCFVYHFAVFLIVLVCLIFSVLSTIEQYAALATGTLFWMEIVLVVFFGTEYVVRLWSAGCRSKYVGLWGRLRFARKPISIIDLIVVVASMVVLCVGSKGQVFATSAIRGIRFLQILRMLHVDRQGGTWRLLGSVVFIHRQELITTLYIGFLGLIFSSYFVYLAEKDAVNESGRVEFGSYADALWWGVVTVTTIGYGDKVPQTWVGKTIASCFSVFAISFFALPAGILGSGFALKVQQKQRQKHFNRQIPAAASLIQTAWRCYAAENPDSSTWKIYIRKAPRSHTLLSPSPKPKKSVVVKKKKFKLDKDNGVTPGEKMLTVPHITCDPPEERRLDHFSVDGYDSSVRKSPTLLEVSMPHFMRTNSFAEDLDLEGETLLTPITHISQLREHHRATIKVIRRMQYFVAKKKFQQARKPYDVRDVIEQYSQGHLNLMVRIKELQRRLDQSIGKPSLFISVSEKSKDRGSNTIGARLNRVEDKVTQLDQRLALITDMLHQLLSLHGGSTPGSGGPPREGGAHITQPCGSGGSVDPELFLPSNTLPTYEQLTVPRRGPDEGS
KCNQ1 act: potentiators or activators of human KCNQ1 potassium channel; P51787; CHO-K1 KCNQ1, thallium flux FluxOR fluorescence; hits give high values; B-score at 10 µM; actives 0.35% (n = 310,000); AID 2648;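 active = fluorescence ratio B-score, a plate-corrected score, at least three library SD, with initial intensity B-score within 5 SD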
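Material: CHO-K1 cells stably expressing KCNQ1. Medium: assay buffer for compound exposure, DMSO matched across wells. Reagent: K+/Tl+ depolarizing stimulus. Compound dosing: single-concentration screen. Times: 37 °C overnight plating, 90-min dark dye load, 20-min compound pretreatment. Technique: FluxOR Tl+ flux fluorescence.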
Kir21 block: inhibitors of mouse Kir2.1 inward-rectifier potassium channel; P35561; HEK293-Kir2.1, FluxOR thallium flux fluorescence; hits give low values; B-score at 10 µM; actives 0.85% (n = 310,000); AID 1672;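 active = fluorescence ratio B-score at or below minus 3 SD of library scores, with starting-brightness B-score within 2 SD, cut at about -4.2 in these data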;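 note: channel flux triggered by added potassium and thallium sulfate stimulus; B-score of peak minus minimum fluorescence over baseline after thallium stimulus; more negative B-score means stronger Kir2.1 block with less thallium influx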
KCNK3 inh: human KCNK3 channel inhibition, primary screen. O14649. CHO-KCNK3 thallium flux, FluxOR fluorescence; hits give low values. B-score at 10 µM. actives 0.84% (n = 340,000). AID 602410;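 active = B-score under library mean minus 4 SD, starting fluorescence ratio at most library mean plus 5 SD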;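 note: more negative B-score means stronger inhibition of thallium flux through KCNK3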
KCNK9 block conf: human KCNK9 inhibitor confirmation; AID 492992; actives 43% (n = 4,900); HEK293 KCNK9 cells, FluxOR thallium flux fluorescence; inhibition, % at 10 µM; shares compounds with KCNK9 block;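 active = thallium signal inhibited by more than 5 SD of the compound-free buffer control wells, on both duplicate plates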;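 note: 0% = assay buffer control wells without compound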
Kir2-1 spec: mouse Kir2.1 off-target activity of KCNK9 modulators; inhibition, % at 10 µM; shares compounds with KCNK9 block; Kir2.1 cells, FluxOR thallium flux fluorescence; actives 4% (n = 4,900);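 active = thallium signal drop more than 5 SD beyond the mean of the no-compound control wells, seen in both duplicate plates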;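 note: signal is fluorescence rise after thallium addition divided by baseline fluorescence; plate controls were assay buffer only for no effect and full block by chlorpromazine control for full effect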
KCNK9 uninduced: second check of KCNK9 modulator effects in non-induced HEK293 cells. inhibition, % at 10 µM. actives 40% (n = 4,900). FluxOR thallium flux. shares compounds with KCNK9 block;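 active = thallium signal drop beyond 5 SD of the untreated control mean, on both duplicate plates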;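 note: plate controls were buffer only IC0 wells for no effect and SID17386958 at its maximal inhibitory level for full effect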
An asterisk follows results filed as active; i = inactive; · = no result given. Most compounds without a hit are left out; they make up all but 3.7% or so of the library.

SMILES	KCNK9 block	hERG protect	KCNQ1 block	KCNQ1 act	Kir21 block	KCNK3 inh	KCNK9 block conf	Kir2-1 spec	KCNK9 uninduced
Cn1c(=O)c2c(SCc3ccccn3)nc(CC(C)(C)C)nc2n(C)c1=O	i	-19	i	i	0.46	i	i	i	i
CSc1nc(C(=O)N2CCCC(N3CCN(c4ccccc4C)CC3)C2)cs1 (stereo not drawn)	i	-14	i	i	-0.46	i	i	i	i
Clc1ccc(-c2ccc(-c3nn4c(-c5ccco5)nnc4s3)o2)cc1	-9.8*	-9	i	i	0.29	i	40%*	i	i
O=C(Oc1ccccc1)c1ccccc1OS(=O)(=O)c1ccccc1	-9.5*	0	i	i	2	i	44%*	i	34%*
Cc1ccc(N2C(=O)CSC2c2ccc3c(c2)OCO3)cc1 (stereo not drawn)	i	-8	i	i	-2.7	i	·	·	·
O=C(NCc1ccccc1Br)c1ccncc1	i	-2	i	i	-0.21	i	·	·	·
CCC(C)(C)n1nnnc1C(c1ccc(O)c(OC)c1)N1CCN(c2nc3ccccc3s2)CC1 (stereo not drawn)	-15*	-9	i	i	-0.02	i	46%*	i	28%*
O=C(CN1C(=O)c2ccccc2S1(=O)=O)Nc1ccccc1	i	0	i	i	0.04	i	·	·	·
O=C(O)C1C2CC(C(Br)C2Br)C1C(=O)O (stereo not drawn)	·	·	·	·	·	i	·	·	·
O=c1c(/C=N/OCc2ccc(Cl)cc2Cl)c[nH]n1-c1cccc(Cl)n1	i	-3	7*	i	0.23	i	i	i	i
Cc1ccc2c(c1)N(C(=O)CCC(=O)NCc1cccc(Br)c1)CC(C)O2 (stereo not drawn)	i	-15	i	i	-0.02	i	i	i	i
CCOc1cc(/C=C2/C(=N)N3C(=NC2=O)SN=C3S(C)(=O)=O)ccc1OS(=O)(=O)c1ccccc1	i	-25	i	i	1.3	i	i	i	i
O=S(=O)(Nc1nc2ccccc2nc1N1CCc2ccccc2C1)c1ccc(Cl)cc1	-12*	-11	i	i	-0.15	i	46%*	i	i
CCOC(=O)c1cc(-c2ccc(Cl)cc2)nc2c1c(=O)[nH]c(=O)n2CCOC	i	-8	i	i	0.96	i	·	·	·
Cc1cccc(C)c1NC(=O)c1cccc(N2C(=O)C3CCC(C)CC3C2=O)c1 (stereo not drawn)	i	-9	i	i	-0.87	i	·	·	·
S=c1[nH]nc(-c2cccs2)n1/N=C/c1cn(-c2ccccc2)nc1-c1ccccc1	i	-4	i	i	1.2	i	i	i	i
Cc1cc(=O)c(C(=O)Nc2cccc(C(=O)NC3CC3)c2)nn1-c1ccccc1Cl	·	·	·	·	·	i	·	·	·
CCc1c(-c2ccccc2)[n+](=O)c2c(n1[O-])CCC2	i	-4	i	i	-2.6	i	·	·	·
Cc1ccccc1N1CCN(C2CCCN(C(=O)c3ccc(Cl)s3)C2)CC1 (stereo not drawn)	i	-11	i	i	0.01	i	i	i	i
COCCOc1cc(NC(=O)c2cccc(OC)c2)c(Cl)cc1Cl	i	-5	i	i	0.68	i	·	·	·
COc1cc(OC)cc(C(=O)NCCCCCCNC(=O)c2cc(OC)cc(OC)c2)c1	·	·	·	·	·	i	·	·	·
CCOC(=O)/C(=N\Nc1ccc(Br)cc1)N1CC(C)OC(C)C1 (stereo not drawn)	-18*	-11	i	i	1.9	i	75%*	i	44%*
O=[N+]([O-])c1ccc(Cl)c(/C=N/n2c(-c3cccnc3)n[nH]c2=S)c1	i	0	i	i	0.74	·	·	·	·
CC(=O)Oc1c(S(=O)(=O)c2ccc(C)cc2)c(C)nn1C(C)(C)C	i	-15	i	i	-0.5	i	·	·	·
COc1ccc(NC(=O)CN2CCN(c3ccc(C)cc3C)CC2)cc1	i	-1	i	i	-0.38	i	i	i	i
SMILES	KCNK9 block	hERG protect	KCNQ1 block	KCNQ1 act	Kir21 block	KCNK3 inh	KCNK9 block conf	Kir2-1 spec	KCNK9 uninduced
N=C1/C(=C\c2ccc(-c3cc(Cl)cc(Cl)c3)o2)C(=O)N=C2SC=C(c3ccccc3)N12	i	-4	i	i	0.69	i	·	·	·
O=C(NCCN1CCOCC1)c1cn(-c2ccccc2)nc1-c1cccs1	i	-14	i	i	2.4	i	·	·	·
CC(C(=O)Nc1ccc(C#N)cc1)N(C)Cc1cccs1 (stereo not drawn)	i	-9	i	i	1.1	i	·	·	·
CC1CC(C)(C)CC2(C1)NC(=O)N(CC(=O)NCc1ccccc1F)C2=O (stereo not drawn)	i	-16	i	i	0	i	·	·	·
Cc1c(Cl)cccc1NC(=O)CSc1ncnc2c1cnn2CCc1ccccc1	i	-9	i	i	-0.44	i	·	·	·
CC[C@@H](C)[C@H](N)C(=O)NC[C@H]1O[C@@H](n2cnc3c(N)ncnc32)[C@H](O)[C@@H]1O	·	·	·	·	·	i	·	·	·
O=C(Nc1ccc(F)cc1F)Nc1sccc1-c1nc2ccccc2s1	-11*	-12	i	i	0.55	i	50%*	i	26%*
Nc1cc2c(cc1[N+](=O)[O-])OCCO2	i	-6	i	i	1.4	i	·	·	·
Cc1ccc(NC2CCCN(C(=O)C3CCCCC3)C2)cc1C (stereo not drawn)	i	-5	i	i	-3.1	i	i	i	i
COc1ccc(N2CC(C(=O)N[C@H](C(=O)NC3CCCCC3)C(C)C)CC2=O)cc1 (stereo partly drawn)	i	-10	i	i	-0.16	i	·	·	·
O=c1ccc(-c2ccccc2)nn1Cc1ccccc1	i	-2	i	i	0.3	i	·	·	·
OCCNc1nc(Nc2ccccc2Oc2ccccc2)nc(N2CCCC2)n1	i	-15	i	i	2.4	i	·	·	·
CC1(CCC(=O)N2CCCC(N3CCN(c4cccc(C(F)(F)F)c4)CC3)C2)CC1 (stereo not drawn)	i	-17	i	i	0.33	i	i	i	i
Cc1nc(-c2nc(-c3c(C(=O)NNC(=O)Nc4cccc(Cl)c4)noc3C)cs2)cs1	i	-10	i	i	-1.2	i	·	·	·
